Calls of active or inactive are those of the source. The rule behind the calls is not given here.
Columns and labels:
[1] = Toxicity in human-inducible pluripotent stem cell-derived Cardiomyocyte assessed as reduction in cardiomyocyte beating at 1 nM after 2 hrs; parameters: scale not given: the % may be the effect or the level left; conditions: cardiac muscle cell, 0.001 µM
In short: (§1)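 Cultured human iPSC-derived cardiomyocytes expressing S1P1 and S1P3, exposed to a range of concentrations of the phosphate; beating rate measured and the no-effect concentration determined.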

Mus musculus [2] = assay: Reduction of blood lymphocyte level in BALB/c mouse administered through oral gavage after 24 hrs by hematology analysis; assay type: functional, organism-based; conditions: for ED50: po
[3] = Toxicity in human-inducible pluripotent stem cell-derived Cardiomyocyte assessed as reduction in cardiomyocyte beating at 0.1 nM after 2 hrs; conditions: cardiac muscle cell, 0.0001 µM; in short: as §1
[4] = Toxicity in human-inducible pluripotent stem cell-derived Cardiomyocyte assessed as reduction in cardiomyocyte beating after 2 hrs; conditions: cardiac muscle cell; in short: as §1
[5] = target: T1, Sphingosine 1-phosphate receptor 4 (Homo sapiens, UniProt O95977); assay: Agonist activity at human S1P4 receptor by GTPgammaS binding assay; assay type: functional
T1 sequence (O95977 whole entry): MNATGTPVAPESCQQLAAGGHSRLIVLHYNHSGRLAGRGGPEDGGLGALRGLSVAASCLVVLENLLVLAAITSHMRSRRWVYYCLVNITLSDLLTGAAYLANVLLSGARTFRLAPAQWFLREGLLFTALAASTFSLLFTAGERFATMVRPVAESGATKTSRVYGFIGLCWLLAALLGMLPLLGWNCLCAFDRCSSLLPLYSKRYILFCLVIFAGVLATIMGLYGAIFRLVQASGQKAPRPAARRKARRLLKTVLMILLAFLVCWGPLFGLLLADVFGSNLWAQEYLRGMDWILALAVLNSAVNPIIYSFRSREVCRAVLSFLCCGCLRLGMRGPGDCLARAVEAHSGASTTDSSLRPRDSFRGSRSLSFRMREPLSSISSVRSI

Heart [6] = assay: Toxicity in guinea pig heart assessed as third degree AV block at 1 nM after 10 mins by ECG analysis; assay type: tissue-based, Cavia porcellus; conditions: 0.001 µM
In short: (§2)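 Isolated guinea pig hearts perfused with the phosphate at the stated concentrations; ventricular rate and atrioventricular conduction (third-degree AV block) monitored.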

Heart [7] = assay: Toxicity in guinea pig heart assessed as reduction in ventricular rate at 1 nM after 10 mins by ECG analysis; assay type: tissue-based, Cavia porcellus, Cardiac ventricle; conditions: 0.001 µM; in short: as §2
Heart [8] = assay: Toxicity in guinea pig heart assessed as reduction in ventricular rate at 1000 nM after 10 mins by ECG analysis; assay type: tissue-based, Cavia porcellus, Cardiac ventricle; conditions: 1 µM; in short: as §2
Heart [9] = assay: Toxicity in guinea pig heart assessed as reduction in ventricular rate at 100 nM after 10 mins by ECG analysis; assay type: tissue-based, Cavia porcellus, Cardiac ventricle; conditions: 0.1 µM; in short: as §2
[10] = target: T2, Sphingosine 1-phosphate receptor 3 (Homo sapiens, UniProt Q99500); assay: Agonist activity at human S1P3 receptor by GTPgammaS binding assay; assay type: functional
T2 sequence (Q99500 whole entry): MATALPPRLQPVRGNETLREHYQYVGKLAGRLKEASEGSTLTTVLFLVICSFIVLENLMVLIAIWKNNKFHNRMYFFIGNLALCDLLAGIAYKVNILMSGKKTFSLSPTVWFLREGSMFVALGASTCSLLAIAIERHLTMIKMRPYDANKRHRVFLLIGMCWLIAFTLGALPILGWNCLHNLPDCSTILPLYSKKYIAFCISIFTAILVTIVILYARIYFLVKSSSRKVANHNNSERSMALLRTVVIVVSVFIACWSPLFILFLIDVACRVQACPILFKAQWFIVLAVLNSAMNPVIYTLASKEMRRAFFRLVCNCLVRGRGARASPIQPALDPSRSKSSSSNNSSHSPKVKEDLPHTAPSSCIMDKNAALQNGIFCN

[11] = target: T3, Sphingosine 1-phosphate receptor 1 (Homo sapiens, UniProt P21453); assay: Agonist activity at human S1P1 receptor expressed in CHO cells assessed as ERK phosphorylation after 7 mins by alphaLISA; assay type: cell-based
T3 sequence (P21453 whole entry): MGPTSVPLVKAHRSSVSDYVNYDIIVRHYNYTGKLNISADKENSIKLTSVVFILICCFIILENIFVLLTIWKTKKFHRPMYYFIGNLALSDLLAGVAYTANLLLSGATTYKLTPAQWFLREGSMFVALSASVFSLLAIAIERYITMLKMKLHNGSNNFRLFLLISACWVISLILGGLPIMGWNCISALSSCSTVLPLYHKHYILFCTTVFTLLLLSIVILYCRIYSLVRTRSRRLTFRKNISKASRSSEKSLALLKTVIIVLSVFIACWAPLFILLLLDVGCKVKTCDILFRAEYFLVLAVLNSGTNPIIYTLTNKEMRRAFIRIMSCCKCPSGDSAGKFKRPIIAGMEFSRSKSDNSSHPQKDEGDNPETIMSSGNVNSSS

Heart [12] = assay: Toxicity in guinea pig heart assessed as third degree AV block at 1000 nM after 10 mins by ECG analysis; assay type: tissue-based, Cavia porcellus; conditions: 1 µM; in short: as §2
[13] = target: Sphingosine 1-phosphate receptor 5 (Homo sapiens, UniProt Q9H228); assay: Agonist activity at human S1P5 receptor by GTPgammaS binding assay; assay type: functional
Sphingosine 1-phosphate receptor 5, sequence (Q9H228 whole entry): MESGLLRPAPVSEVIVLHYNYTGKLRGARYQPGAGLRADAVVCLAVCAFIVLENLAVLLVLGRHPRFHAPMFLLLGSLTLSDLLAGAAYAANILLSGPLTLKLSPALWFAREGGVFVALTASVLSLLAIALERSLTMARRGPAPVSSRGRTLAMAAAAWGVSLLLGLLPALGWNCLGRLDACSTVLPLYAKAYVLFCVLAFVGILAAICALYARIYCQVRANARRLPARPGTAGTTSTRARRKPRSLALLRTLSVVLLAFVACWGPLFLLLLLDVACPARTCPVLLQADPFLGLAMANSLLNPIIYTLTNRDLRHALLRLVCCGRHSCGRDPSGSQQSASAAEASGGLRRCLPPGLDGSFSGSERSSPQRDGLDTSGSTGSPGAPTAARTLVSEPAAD

[14] = target: T3, Sphingosine 1-phosphate receptor 1; assay: Agonist activity at human S1P1 receptor expressed in CHO cells co-expressing GFP assessed as cellular internalization after 45 mins by Hoechst assay; assay type: cell-based
[15] = target: T3, Sphingosine 1-phosphate receptor 1; assay: Agonist activity at human S1P1 receptor expressed in CHO cells assessed as cAMP accumulation after 30 mins by HTRF analysis; assay type: functional, cell-based
Heart [16] = assay: Toxicity in guinea pig heart assessed as third degree AV block at 100 nM after 10 mins by ECG analysis; assay type: tissue-based, Cavia porcellus; conditions: 0.1 µM; in short: as §2
[17] = target: T2, Sphingosine 1-phosphate receptor 3; assay: Antagonist activity at human S1P3 receptor by GTPgammaS binding assay; assay type: functional
[18] = Drug metabolism in BALB/c mouse whole blood assessed as whole blood phosphate area ratio at 10 uM after 4 hrs by LC/MS/MS analysis; assay type: ADME, tissue-based
In short: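 Mouse whole blood incubated with the amino-alcohol prodrug; phosphorylated product measured by LC/MS/MS after 4 h to give the relative extent of phosphate ester formation.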

Blood [19] = assay: Drug metabolism in BALB/c mouse blood assessed as formation of phosphate ester metabolite at 10 mg/kg administered through oral gavage after 24 hrs by LC/MS/MS analysis; assay type: ADME, organism-based; conditions: in vivo
In short: (§3)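 Mouse PK study: alcohol prodrug given orally at 10 mg/kg, and formation of the phosphate metabolite in blood measured.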

Blood [20] = assay: Drug metabolism in BALB/c mouse blood assessed as formation of phosphate ester metabolite at 10 mg/kg administered through oral gavage after 4 hrs by LC/MS/MS analysis; assay type: ADME, organism-based; conditions: in vivo; in short: as §3
Mus musculus [21] = assay: Reduction of blood lymphocyte level in BALB/c mouse at 1 mg/kg administered through oral gavage after 24 hrs by hematology analysis; assay type: functional; parameters: scale not given: the % may be the effect or the level left
In short: (§4)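 Mice given a single oral 1 mg/kg dose; circulating lymphocytes counted 24 h later as the pharmacodynamic marker.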

Blood [22] = assay: Drug metabolism in BALB/c mouse blood assessed as formation of phosphate metabolite at 1 mg/kg administered through oral gavage after 24 hrs by LC/MS/MS analysis; assay type: ADME, organism-based; conditions: in vivo
In short: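 Single oral 1 mg/kg dose in mice; phosphate level in blood determined at 24 h postdose.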

Mus musculus [23] = assay: Reduction in blood lymphocyte level in BALB/c mouse at 1 mg/kg, po after 24 hrs by hematology analysis; assay type: functional, organism-based; in short: as §4

| EC50 (Mus musculus [2]) [nM] | EC50 [5] [nM] | Ratio [18] | Drug metabolism (Blood [19]) [nM] | Drug metabolism (Blood [20]) [nM] | SMILES | Activity [1] | ED50 (Mus musculus [2]) [mg/kg] | Activity (Mus musculus [21]) [%] | other results |
| --- | --- | --- | --- | --- | --- | --- | --- | --- | --- |
| 5.6 | 0.09 | – | – | – | CCCCCCCCc1ccc(CCC(N)(CO)COP(=O)(O)O)cc1 (stereo unspecified) | 35% | 0.017 | – | Activity [3]: Non-toxic; Activity [4]: Dose-dependent effect; Activity (Heart [6]): Toxic; Activity (Heart [7]): 32 bpm |
| 7.9 | 10.5 | – | – | – | CCCCCC[C@@H]1CCc2cc([C@H]3CC[C@](N)(COP(=O)(O)O)C3)ccc2C1 | Non-toxic | 0.12 | – | Activity (Heart [8]): Toxic; Activity (Heart [9]): Non-toxic; EC50 [10]: > 1000 nM; EC50 [11]: 8.16 nM; Activity (Heart [12]): Toxic; EC50 [13]: 10.7 nM; EC50 [14]: 0.114 nM; EC50 [15]: 0.006 nM; Activity (Heart [16]): Non-toxic; IC50 [17]: > 1000 nM |
| – | – | 0.07 | 14 | < 9.8 | CCCCCCC1CCc2cc(C3CCC(N)(CO)C3)ccc2C1 (stereo in doubt; 3a) | – | – | 12 | – |
| – | – | 1.6 | 475 | 67 | CCCCCCC1CCc2cc(C3CCC(N)(CO)C3)ccc2C1 (stereo in doubt; 3b) [listing 1 of 2 here] | – | – | 90 | Drug metabolism (Blood [22]): 47 nM |
| – | – | – | – | – | CCCCCCC1CCc2cc(C3CCC(N)(CO)C3)ccc2C1 (stereo in doubt; 3b) [listing 2 of 2 here] | – | – | – | Activity (Mus musculus [23]): Active |
| – | – | 0.14 | 46 | 12 | CCCCCCC1CCc2cc(C3CCC(N)(CO)C3)ccc2C1 (stereo in doubt; 3c) | – | – | 18 | – |
